Results from publication PMC2904523 (Journal of medicinal chemistry, 2010).

What was measured:
[1] = system: RT of HIV-1DH012 (lysate); assay: RT enzymatic inhibition; type: biochemical; settings: RT from HIV-1DH012 lysate; Figure 3; average of three assays
Summary of the method: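 Reverse transcriptase came from a lysate of HIV-1DH012, a primary viral isolate. Enzyme activity was measured at various test compound concentrations with a commercial colorimetric HIV-1 RT kit, following the manufacturer's protocol. Each value is the average of three independent assays.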

HIV-1 IIIB = assay: HIV growth inhibition assay in H9 lymphocytes; settings: for EC50 (concentration that causes 50% inhibition of HIV-1 IIIB replication): HIV-1 IIIB in H9 cells, Panacos, average of three independent assays; for selectivity ratio at 6 days: human, SI (selective index) = CC50/EC50, HIV-1 IIIB in H9 cells

Row | SMILES | RT inhibition activity [1] | EC50 (concentration that causes 50% inhibition of HIV-1 IIIB replication) (HIV-1 IIIB) | selectivity ratio at 6 days (HIV-1 IIIB)
1 | Cc1cc(C#N)cc(C)c1Oc1cc(Nc2ccc(C#N)cc2)c(N)cc1[N+](=O)[O-] [Compound 37, 5-(4″-Cyano-2″,6″-dimethylphenoxy)-N^1-(4′-cyanophenyl)-4-nitrobenzene-1,2-diamine] | potently inhibited RT activity |  | 
2 | Cc1cc(C#N)cc(C)c1Oc1ccc([N+](=O)[O-])c(Nc2ccc(C#N)cc2)c1 [Compound 26, 5-(4″-Cyano-2″,6″-dimethylphenoxy)-N-(4′-cyanophenyl)-2-nitroaniline] |  | sub-micromolar level | 
3 | Cc1cc(Br)cc(C)c1Oc1cc(Nc2ccc(C#N)cc2)c(N)cc1N [Compound 32, 5-(4″-Bromo-2″,6″-dimethylphenoxy)-N^1-(4′-cyanophenyl)benzene-1,2,4-triamine] |  | sub-micromolar level | 
4 | Cc1cc(C#N)cc(C)c1Oc1nc(Nc2ccc(C#N)cc2)nc(N)c1Br [Compound 4, etravirine, reference compound] | potently inhibited RT activity |  | 
5 | Cc1cc(C)c(Oc2cc(Nc3ccc(C#N)cc3)c([N+](=O)[O-])cc2[N+](=O)[O-])c(C)c1 [Compound 22, N-(4′-Cyanophenyl)-2,4-dinitro-5-(2″,4″,6″-trimethylphenoxy)aniline] |  | sub-micromolar level | 113 to 313
6 | Cc1cccc(C)c1Oc1cc(Nc2ccc(C#N)cc2)c([N+](=O)[O-])cc1[N+](=O)[O-] [Compound 20, N-(4′-Cyanophenyl)-5-(2″,6″-dimethylphenoxy)-2,4-dinitroaniline] |  | sub-micromolar level | 113 to 313
7 | Cc1cc(Br)cc(C)c1Oc1ccc([N+](=O)[O-])c(Nc2ccc(C#N)cc2)c1 [Compound 24, 5-(4″-Bromo-2″,6″-dimethylphenoxy)-N-(4′-cyanophenyl)-2-nitroaniline] |  | sub-micromolar level | 113 to 313
8 | Cc1cc(C#N)cc(C)c1Oc1cc(Nc2ccc(C#N)cc2)c(N)cc1N [Compound 34, 5-(4″-Cyano-2″,6″-dimethylphenoxy)-N^1-(4′-cyanophenyl)benzene-1,2,4-triamine] | potently inhibited RT activity |  | 
9 | Cc1cc(Br)cc(C)c1Oc1cc(Nc2ccc(C#N)cc2)c([N+](=O)[O-])cc1[N+](=O)[O-] [Compound 19, 5-(4″-Bromo-2″,6″-dimethylphenoxy)-N-(4′-cyanophenyl)-2,4-dinitrsoaniline] |  | sub-micromolar level | 
10 | Cc1cc(Br)cc(C)c1Oc1cc(Nc2ccc(C#N)cc2)c(N)cc1[N+](=O)[O-] [Compound 36, 5-(4″-Bromo-2″,6″-dimethylphenoxy)-N^1-(4′-cyanophenyl)-4-nitrobenzene-1,2-diamine] |  |  | > 2800
